The results in this text go back to ChEMBL document CHEMBL1250547, “Synthesis and evaluation of original amidoximes as antileishmanial agents” (Bioorg Med Chem, 2010).

SMILES strings stand for the structures. pIC50: −log10 of the molar value. A value given as a limit tells only on which side of the number the result lay.

Data set [1] can be described thus: Selectivity index, ratio of IC50 for human THP1 cells to IC50 for promastigotes of Leishmania donovani HOM/IN/01/2001. The data set is classed as toxicity, cell-based, THP-1. Particulars: read-out: Selectivity Index.
For another data set, the system named is THP-1. Briefly: Cytotoxicity against human THP1 cells after 72 hrs by flow cytometry. In kind it is cell-based. The note with it: THP-1, 72 h. The method in brief: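 Late log-phase THP1 monocytes in phenol red-free RPMI 1640 with 10% FCS, 2% L-glutamine, 1% penicillin-streptomycin; compound range in duplicate, DMSO final <0.5% v/v; 72 h at 37 °C, 6% CO2; propidium iodide staining, live cells counted by flow cytometry; doxorubicin, pentamidine and solvent controls; IC50 by non-linear regression, mean of three independent experiments.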

Another data set deals with Leishmania donovani. Briefly: Antileishmanial activity against promastigotes of Leishmania donovani HOM/IN/01/2001 after 72 hrs by flow cytometry. The data set is classed as functional, organism-based. Particulars: HOM/IN/01/2001, 72 h. In outline:
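GFP-transfected late log-phase promastigotes in M199 with 10% FCS and 500 µg/mL G418, seeded at about 10⁵ parasites/mL; compounds in DMSO (final <0.5% v/v) over a concentration range in duplicate; 72 h at 27 °C; growth read by green fluorescence flow cytometry; DMSO and pentamidine controls; IC50 versus control by non-linear regression of dose-response curves.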

In the case of `N/C(=N\O)c1ccc(Nc2ccc(S(=O)(=O)C3=C(c4ccc(/C(N)=N/O)cc4)OC(c4ccccc4)(c4ccccc4)C3)cc2)cc1`, the selectivity ratio in data set [1] is over 1.3. For the same compound, the pIC50 is under 4.30 in the data set with THP-1 and 4.41 with Leishmania donovani.

For the compound `N/C(=N\O)c1ccc(Nc2ccc(C3=C(S(=O)(=O)c4ccc(/C(N)=N/O)cc4)CC(c4ccccc4)(c4ccccc4)O3)cc2)cc1`, the selectivity ratio in data set [1] was under 1. In addition, the pIC50 in the data set on THP-1 was 4.31; with Leishmania donovani, under 4.30.

As to `CC1(Cc2ccccc2)CC(S(=O)(=O)c2ccc(Nc3ccc(/C(N)=N/O)cc3)cc2)=C(c2ccc(/C(N)=N/O)cc2)O1` (centres undefined), in data set [1], the selectivity ratio is under 1. In addition, the pIC50 in the data set with THP-1 was 4.32; in the data set with Leishmania donovani, under 4.30.

Regarding `CC1(Cc2ccccc2)CC(S(=O)(=O)c2ccc(/C(N)=N/O)cc2)=C(c2ccc(Nc3ccc(/C(N)=N/O)cc3)cc2)O1` (centres undefined), in data set [1], the selectivity ratio is 0.3. Also, the values for the pIC50 in the data set with THP-1 and in the data set with Leishmania donovani were 5.01 and 4.52, respectively.

As for `N/C(=N\O)c1ccc(C2=C(S(=O)(=O)c3ccc(Nc4cccc(/C(N)=N/O)c4)cc3)CC(c3ccccc3)(c3ccccc3)O2)cc1`, the pIC50 in the data set on THP-1 and in the data set with Leishmania donovani was under 4.30 throughout.

`N/C(=N\O)c1ccc(S(=O)(=O)C2=C(c3ccc(Nc4cccc(/C(N)=N/O)c4)cc3)OC(c3ccccc3)(c3ccccc3)C2)cc1`: in data set [1], the selectivity ratio was under 1. For the same compound, the pIC50 was 4.32 in the data set on THP-1 and under 4.30 in the data set with Leishmania donovani.

As for `CC1(Cc2ccccc2)CC(S(=O)(=O)c2ccc(Nc3cccc(/C(N)=N/O)c3)cc2)=C(c2ccc(/C(N)=N/O)cc2)O1` (centres undefined), in data set [1], the selectivity ratio was under 1. Besides, the pIC50 in the data set on THP-1 is 4.33; in the data set with Leishmania donovani, under 4.30.

Regarding `CC1(Cc2ccccc2)CC(S(=O)(=O)c2ccc(/C(N)=N/O)cc2)=C(c2ccc(Nc3cccc(/C(N)=N/O)c3)cc2)O1` (centres undefined), the selectivity ratio in data set [1] was under 0.9. The pIC50 is 4.36 in the data set on THP-1 and under 4.30 in the data set on Leishmania donovani.

On to `N/C(=N\O)c1ccc(C2=C(S(=O)(=O)c3ccc(Nc4ccccc4/C(N)=N/O)cc3)CC(c3ccccc3)(c3ccccc3)O2)cc1`, for which the selectivity ratio in data set [1] is over 1.3. Besides, the pIC50 was under 4.30 with THP-1 and 4.41 in the data set on Leishmania donovani.

Regarding `N/C(=N\O)c1ccc(S(=O)(=O)C2=C(c3ccc(Nc4ccccc4/C(N)=N/O)cc3)OC(c3ccccc3)(c3ccccc3)C2)cc1`, in data set [1], the selectivity ratio came out at 3.6. The negative-log IC50 (pIC50) in the data set on THP-1 is 4.32; in the data set on Leishmania donovani, 4.88.

On to `CC1(Cc2ccccc2)CC(S(=O)(=O)c2ccc(Nc3ccccc3/C(N)=N/O)cc2)=C(c2ccc(/C(N)=N/O)cc2)O1` (centres undefined), for which the selectivity ratio in data set [1] was found to be 1. Further, the pIC50 in the data set with THP-1 and in the data set with Leishmania donovani was 4.32 each time.

Consider `CC1(Cc2ccccc2)CC(S(=O)(=O)c2ccc(/C(N)=N/O)cc2)=C(c2ccc(Nc3ccccc3/C(N)=N/O)cc2)O1` (centres undefined), for which, in data set [1], the selectivity ratio stood at 5.5. The pIC50 with THP-1 is 4.32; with Leishmania donovani, 5.06.

`N/C(=N\O)c1ccc(/C=C/c2ccc(S(=O)(=O)C3=C(c4ccc(/C(N)=N/O)cc4)OC(c4ccccc4)(c4ccccc4)C3)cc2)cc1`: the selectivity ratio in data set [1] was over 0.2. Moreover, the figures for the negative-log IC50 (pIC50) in the data set on THP-1 and with Leishmania donovani were under 5.00 and 4.30, respectively.

Consider `N/C(=N\O)c1ccc(/C=C/c2ccc(C3=C(S(=O)(=O)c4ccc(/C(N)=N/O)cc4)CC(c4ccccc4)(c4ccccc4)O3)cc2)cc1`, for which the selectivity ratio in data set [1] is under 0.9. In addition, the figures for the pIC50 with THP-1 and with Leishmania donovani were 4.38 and under 4.30, respectively.

On to `CC1(Cc2ccccc2)CC(S(=O)(=O)c2ccc(/C=C/c3ccc(/C(N)=N/O)cc3)cc2)=C(c2ccc(/C(N)=N/O)cc2)O1` (centres undefined), for which the negative logarithm of the IC50 (pIC50) in the data set on THP-1 and in the data set with Leishmania donovani was under 4.30 each time.

Consider `CC1(Cc2ccccc2)CC(S(=O)(=O)c2ccc(/C(N)=N/O)cc2)=C(c2ccc(/C=C/c3ccc(/C(N)=N/O)cc3)cc2)O1` (centres undefined), for which, in data set [1], the selectivity ratio turned out to be 1.4. The results for the pIC50 with THP-1 and in the data set with Leishmania donovani were 4.63 and 4.77, respectively.

Turning to `CC1(Cc2ccccc2)CC(S(=O)(=O)c2ccc(/C(N)=N/O)cc2)=C(c2ccccc2)O1` (centres undefined), in data set [1], the selectivity ratio turned out to be 6.6. For the same compound, the figures for the pIC50 with THP-1 and in the data set on Leishmania donovani were 4.26 and 5.08, respectively.

As to `CC1(Cc2ccccc2)CC(S(=O)(=O)c2ccc(/C(N)=N/O)cc2)=C(c2ccc(/C(N)=N/O)cc2)O1` (centres undefined), the selectivity ratio in data set [1] amounted to 1. Also, the pIC50 in the data set on THP-1 and with Leishmania donovani was 4.00 in each case.

In the case of `N/C(=N\O)c1ccc(C(=O)CS(=O)(=O)c2ccccc2)cc1`, the pIC50 in the data set on THP-1 and in the data set on Leishmania donovani was under 3.90 each time.

Take `N/C(=N\O)c1ccc(S(=O)(=O)CC(=O)c2ccccc2)cc1`: the negative-log IC50 (pIC50) in the data set with THP-1 and with Leishmania donovani was under 3.90 each time.

Regarding `N/C(=N\O)c1ccc(C(=O)CS(=O)(=O)c2ccc(/C(N)=N/O)cc2)cc1`, the pIC50 in the data set with THP-1 and in the data set with Leishmania donovani was under 3.90 throughout.

For the compound `N/C(=N\O)c1ccc(C2=C(S(=O)(=O)c3ccccc3)CC(c3ccccc3)(c3ccccc3)O2)cc1`, in data set [1], the selectivity ratio turned out to be 1.5. Moreover, the pIC50 is 4.51 in the data set on THP-1 and 4.69 in the data set with Leishmania donovani.

For the compound `N/C(=N\O)c1ccc(S(=O)(=O)C2=C(c3ccccc3)OC(c3ccccc3)(c3ccccc3)C2)cc1`, the selectivity ratio in data set [1] was 2.1. In addition, the pIC50 with THP-1 is 4.42; with Leishmania donovani, 4.75.

In the case of `N/C(=N\O)c1ccc(C2=C(S(=O)(=O)c3ccc(/C(N)=N/O)cc3)CC(c3ccccc3)(c3ccccc3)O2)cc1`, the selectivity ratio in data set [1] amounted to 1.6. Besides, the pIC50 in the data set with THP-1 is 3.92; with Leishmania donovani, 4.13.

Take `CC1(Cc2ccccc2)CC(S(=O)(=O)c2ccccc2)=C(c2ccc(/C(N)=N/O)cc2)O1` (centres undefined): the selectivity ratio in data set [1] turned out to be 3.1. The pIC50 with THP-1 is 4.02; with Leishmania donovani, 4.52.

For `COc1cccc2c1C(=O)c1c(O)c3c(c(O)c1C2=O)C[C@@](O)(C(=O)CO)C[C@@H]3O[C@H]1C[C@H](N)[C@H](O)[C@H](C)O1` [DOXORUBICIN], in the data set with THP-1, the pIC50 was 8.10.

Consider `N=C(N)c1ccc(OCCCCCOc2ccc(C(=N)N)cc2)cc1` [PENTAMIDINE], for which the selectivity ratio in data set [1] was 2.8. The pIC50 in the data set on THP-1 was 4.51; in the data set with Leishmania donovani, 4.95.
